# Test results taken from ChEMBL document CHEMBL1127687, “Benzoxazolamines and benzothiazolamines: potent, enantioselective inhibitors of leukotriene biosynthesis with a novel mechanism of action” (J Med Chem, 1994).
# Species: Homo sapiens
# Assay: Inhibitory activity of Ca-ionophore-A23187-induced Leukotriene B4 (LTB4) release in human polymorphonuclear leukocytes at the dose of 1 micro M concentration
# Format: functional
# Conditions: not given
# In short: (§1)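 Human PMNs isolated from heparinized blood of healthy, medication-free donors (dextran sedimentation, Ficoll–Paque). DMSO stocks diluted into Ca/Mg-free Dulbecco's PBS. Cells (2.5 × 10^6/mL, PBS with Ca2+/Mg2+) preincubated with compound 15 min at 28 °C with shaking, then stimulated 10 min with A23187 (2.5 μM final). Stopped with EGTA (10 mM final), centrifuged, supernatant LTB4 measured by RIA.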
row,SMILES,Inhibition
1,CCOC(=O)C(Cc1c[nH]cn1)Nc1nc2cc(C(C)C)ccc2o1 (configuration not stated),26%
2,CCOC(=O)C(Cc1cncn1CC)Nc1nc2cc(C(C)C)ccc2o1 (configuration not stated),59%

# Species: Homo sapiens
# Assay: Inhibitory activity of Ca-ionophore-A23187-induced Leukotriene B4 (LTB4) release in human polymorphonuclear leukocytes at the dose of 3 micro M concentration
# Format: functional
# Conditions: not given
# In short: as §1
row,SMILES,Inhibition
1,CCOC(=O)C(Nc1nc2ccccc2s1)c1ccccc1 (configuration not stated),61%
2,NC(=O)c1ccc2oc(NC(CC3CCCCC3)c3ccccc3)nc2c1 (configuration not stated),35%
3,O=S1(=O)CCN(CC(Nc2nc3cc(Cl)ccc3o2)c2ccccc2)CC1 (configuration not stated),46%
4,O=C(O)C(Cc1ccccc1)Nc1nc2ccccc2s1 (configuration not stated),-19%
5,CCOC(=O)C(Cc1ccccc1)Cc1nc2ccccc2s1 (configuration not stated),56%
6,O=[N+]([O-])c1ccc2oc(NC(Cc3ccc(O)cc3)c3ccccn3)nc2c1 (configuration not stated),27%

# Same assay, conditions: in the assay text read “0.3 micro M” for “3 micro M”
row,SMILES,Inhibition
1,OCc1ccc2oc(NC(CC3CCCCC3)c3ccccc3)nc2c1 (configuration not stated),41%

# Species: Homo sapiens
# Assay: Inhibitory activity of Ca-ionophore-A23187-induced Leukotriene B4 (LTB4) release in human polymorphonuclear leukocytes
# Format: functional
# Conditions: not given
# In short: as §1
IC50,SMILES,Inhibition
8 nM,c1ccc(C(CC2CCCCC2)Nc2nc3ccccc3o2)cc1 (stereo in doubt; 26a),
,CN1CCN(CC(Nc2nc3cc(Cl)ccc3o2)c2ccccc2)CC1 (configuration not stated),21%
20 nM,Fc1ccc(CC(Nc2nc3cc(Cl)ccc3o2)c2ccccn2)cc1 (stereo in doubt; 59a),
340 nM,c1ccc(C(CC2CCCCC2)Nc2nc3ccccc3o2)cc1 (stereo in doubt; 26c),
320 nM,Fc1ccc(CC(Nc2nc3cc(Cl)ccc3o2)c2ccccn2)cc1 (stereo in doubt; 59c),
6 nM,c1ccc(C(CC2CCCCC2)Nc2nc3ccccc3o2)cc1 (stereo in doubt; 26b),

# Same assay, conditions: Homo sapiens
row,SMILES,IC50
1,CC(=O)Nc1ccc2oc(NC(CC3CCCCC3)c3ccccc3)nc2c1 (configuration not stated),78 nM
2,Fc1ccc(C(CC2CCCCC2)Nc2nc3ccccc3o2)cc1 (configuration not stated),170 nM
3,Fc1ccc(CC(Nc2nc3cc(F)c(F)cc3o2)c2ccccn2)cc1 (configuration not stated),30 nM
4,CCOC(=O)c1ccc2oc(NC(CC3CCCCC3)c3ccccc3)nc2c1 (configuration not stated),45 nM
5,Cc1ccc2oc(NC(CC3CCCCC3)c3cccnc3)nc2c1 (configuration not stated),20 nM
6,Clc1ccc2oc(NC(CN3CCSCC3)c3ccccc3)nc2c1 (configuration not stated),48 nM
7,Cc1cccc(C(CC2CCCCC2)Nc2nc3ccccc3o2)c1 (configuration not stated),300 nM
8,Clc1ccc2oc(NC(Cc3ccccc3)c3ccccc3)nc2c1 (configuration not stated),23 nM
9,CC(C)c1ccc2oc(NC(Cc3cccc(Cl)c3)c3ccccn3)nc2c1 (configuration not stated),5 nM
10,O=[N+]([O-])c1ccc2oc(NC(Cc3ccc(F)cc3)c3ccccn3)nc2c1 (configuration not stated),16 nM
11,Cc1ccc2oc(N[C@H](CC3CCCCC3)c3ccccn3)nc2c1,40 nM
12,Fc1ccc(CC(Nc2nc3cc(F)ccc3o2)c2ccccn2)cc1 (configuration not stated),21 nM
13,Fc1ccc(CC(Nc2nc3cc(C(F)(F)F)ccc3o2)c2ccccn2)cc1 (configuration not stated),8 nM
14,Cc1noc(C(Cc2ccc(F)cc2)Nc2nc3cc(C(C)C)ccc3o2)n1 (configuration not stated),440 nM
15,Cc1ccc2oc(NC(CC3CCCCC3)c3ccccn3)nc2c1 (configuration not stated),4 nM
16,COC(=O)[C@@H](CC1CCCCC1)Nc1nc2ccccc2o1,100 nM
17,CNC(=O)C(CC1CCCCC1)Nc1nc2cc(C)ccc2o1 (configuration not stated),72 nM
18,CC(C)c1ccc2oc(NC(Cc3ccc(F)cc3)c3ccccn3)nc2c1 (configuration not stated),12 nM

row,SMILES,IC50
1,Cc1ccc2oc(N[C@@H](CC3CCCCC3)c3ccccn3)nc2c1 [ONTAZOLAST],1 nM
2,CN(C)S(=O)(=O)c1ccc2oc(NC(Cc3ccc(F)cc3)c3ccccn3)nc2c1 (configuration not stated),50 nM
3,CN(C)C(=O)c1ccc2oc(NC(CC3CCCCC3)c3ccccc3)nc2c1 (configuration not stated),170 nM
4,Cc1nc(CC(Nc2nc3cc(C(C)C)ccc3o2)c2ccccn2)cs1 (configuration not stated),29 nM
5,Cc1ccc2oc(NC(CC3CCCCC3)c3ccncc3)nc2c1 (configuration not stated),190 nM
6,c1ccc(CC(Nc2nc3ccccc3o2)c2ccccc2)cc1 (configuration not stated),51 nM
7,COc1ccc(C(CC2CCCCC2)Nc2nc3ccccc3o2)cc1 (configuration not stated),550 nM
8,CC(C)c1ccc2oc(N[C@H](CN3CCCCC3)c3ccccc3)nc2c1,1200 nM
9,CC(C)c1ccc2oc(NC(CC3CCCCC3)c3ccccc3)nc2c1 (configuration not stated),6 nM
10,Clc1ccccc1C(CC1CCCCC1)Nc1nc2ccccc2o1 (configuration not stated),80 nM
11,N#Cc1ccc2oc(NC(CC3CCCCC3)c3ccccc3)nc2c1 (configuration not stated),15 nM
12,CC(=O)C(Cc1ccccc1)Nc1nc2ccc(C(C)C)cc2o1 (configuration not stated),350 nM
13,CC(C)c1ccc2oc(NC(CN3CCOCC3)c3ccccc3)nc2c1 (configuration not stated),52 nM
14,CC(C)c1ccc2oc(N[C@@H](CN3CCCCC3)c3ccccc3)nc2c1,100 nM
15,COC(=O)[C@H](CC1CCCCC1)Nc1nc2ccccc2o1,5 nM
16,CS(=O)(=O)Nc1ccc2oc(NC(CC3CCCCC3)c3ccccc3)nc2c1 (configuration not stated),160 nM
17,CSCC(Cc1ccccc1)Nc1nc2cc(C(C)C)ccc2o1 (configuration not stated),13 nM
18,O=C(O)c1ccc2oc(NC(CC3CCCCC3)c3ccccc3)nc2c1 (configuration not stated),150 nM

# More lines, now with the values ahead:
row,IC50,SMILES
1,170 nM,CCCOCC(Cc1ccc(F)cc1)Nc1nc2cc(C(C)C)ccc2o1 (configuration not stated)
2,17 nM,COCC(Cc1ccc(F)cc1)Nc1nc2cc(C(C)C)ccc2o1 (configuration not stated)
3,1000 nM,CCOC(=O)C(Cc1ccccc1)N(C)c1nc2ccccc2s1 (configuration not stated)
4,520 nM,CCOC(=O)C(CCc1ccccc1)Nc1nc2ccccc2s1 (configuration not stated)
5,0.5 nM,CCOC(=O)C(Cc1ccccc1)Nc1nc2cc(C(C)C)ccc2o1 (configuration not stated)
6,41 nM,CCOCC(Cc1ccc(F)cc1)Nc1nc2cc(C(C)C)ccc2o1 (configuration not stated)
7,180 nM,CCCCc1ccc2nc(NC(Cc3ccc(Cl)cc3)C(=O)OCC)sc2c1 (configuration not stated)
8,14 nM,COc1ccc(CC(Nc2nc3cc([N+](=O)[O-])ccc3o2)c2ccccn2)cc1 (configuration not stated)
9,170 nM,c1ccc(CC(Nc2nc3ccccc3s2)c2ccccc2)cc1 (configuration not stated)
10,29 nM,CC(C)c1ccc2oc(NC(Cc3ccc(Cl)cc3)c3ccccn3)nc2c1 (configuration not stated)
11,1500 nM,CCOC(=O)[C@@H](Cc1ccccc1)Nc1nc2ccccc2o1
12,230 nM,CCOC(=O)C(Cc1ccc(Cl)cc1)Nc1nc2ccc(OC)cc2s1 (configuration not stated)
13,240 nM,CCOC(=O)C(Cc1ccccc1)Nc1nc2ccc(CC)cc2s1 (configuration not stated)
14,16 nM,CCOC(=O)C(Cc1csc(C)n1)Nc1nc2cc(C(C)C)ccc2o1 (configuration not stated)
15,12 nM,CCOC(=O)C(Cc1ccccc1)Nc1nc2cc(CC)ccc2s1 (configuration not stated)
16,330 nM,CCOC(=O)C(Cc1ccc(F)cc1)Nc1nc2ccccc2s1 (configuration not stated)
17,230 nM,CCOC(=O)[C@H](Cc1ccccc1)Nc1nc2ccccc2s1
18,150 nM,CCOC(=O)[C@H](Cc1ccccc1)Nc1nc2ccccc2o1
19,360 nM,CCOC(=O)C(Cc1ccccc1)Nc1nc2ccccc2s1 (configuration not stated)
20,27 nM,CCOC(=O)c1ccc2oc(NC(Cc3ccc(F)cc3)c3ccccn3)nc2c1 (configuration not stated)
21,150 nM,CCOC(=O)C(Cc1ccc(Br)cc1)Nc1nc2ccccc2s1 (configuration not stated)
22,9 nM,COc1ccc2oc(NC(Cc3ccccc3)c3ccccc3)nc2c1 (configuration not stated)
23,11 nM,COc1ccc2oc(NC(Cc3ccc(F)cc3)c3ccccn3)nc2c1 (configuration not stated)
24,220 nM,CCOC(=O)C(Cc1ccccc1)Nc1nc2ccc(C(C)C)cc2o1 (configuration not stated)
25,200 nM,CCOC(=O)C(Cc1ccc(Cl)cc1)Nc1nc2ccccc2s1 (configuration not stated)
26,330 nM,CCOC(=O)C(Cc1ccc(Cl)cc1)Nc1nc2ccc(C(C)C)cc2s1 (configuration not stated)
